From ChEMBL document CHEMBL4130499, “Serendipitous discovery of potent human head and neck squamous cell carcinoma anti-cancer molecules: A fortunate failure of a rational molecular design” (Eur J Med Chem, 2017)
Activity calls are given as the source filed them. The calls are words filed in the database; no cut-off is given here.

Legend:
Histone deacetylase = experiment: Inhibition of HDAC in human HeLa nuclear extracts incubated for 60 mins using fluorometric substrate by fluorometric assay; type: protein assay
Method in brief: (§1)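 HeLa nuclear extract incubated with compound, assay buffer and acetyl-lysine fluorogenic HDAC substrate for 60 min at 37 °C. Lysine developer then added for a further 30 min at 37 °C. Fluorescence read at ex 370/em 450 nm. Water served as positive control and 20 µM TSA as inhibitor control.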

[1] = target: T1, Histone deacetylase (Homo sapiens) (UniProt Q13547+O15379+Q9UBN7+Q92769+Q9UQL6+Q8WUI4+Q9BY41+Q96DB2+P56524+Q9UKV0+Q969S8); experiment: Inhibition of HDAC in human HN13 cells assessed as reduction in histone H3 acetylation incubated for 24 hrs by immunofluorescence assay; type: cell-based
Method in brief: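 HN13 on glass coverslips, overnight at 37 °C, then treated 24 h at 1 and 10 nM, TSA as positive control. Fixed in 4% paraformaldehyde, permeabilized with 0.5% Triton X-100, blocked in 3% BSA/PBS. Anti-AcH3 (lys9) primary 2 h, TRITC anti-rabbit 1 h, nuclear counterstain.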

[2] = Cytotoxicity in human HN6 cells assessed as reduction in cell viability incubated for 24 hrs by MTT assay; type: functional, cell-based; conditions: HN-6, 24 h
Method in brief: (§2)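 HNSCC lines (HN6, HN12, HN13) grown in DMEM with 10% fetal calf serum at 37 °C, 5% CO2, to 70–80% confluence. Seeded, after 24 h exposed to rising compound concentrations for a further 24 h. MTT (5 mg/mL in PBS) added, formazan dissolved in DMSO, absorbance read at 590 nm. IC50 in nM, mean of three independent triplicate experiments ± standard error.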

[3] = Cytotoxicity in human HN12 cells assessed as reduction in cell viability incubated for 24 hrs by MTT assay; type: functional, cell-based; conditions: HN12, 24 h; method in brief: as §2
WSU-HN13 [4] = experiment: Cytotoxicity in human HN13 cells assessed as reduction in cell viability incubated for 24 hrs by MTT assay; type: functional, cell-based; conditions: WSU-HN13, 24 h; method in brief: as §2
184B5 = experiment: Cytotoxicity in human 184B5 cells assessed as reduction in cell viability incubated for 24 hrs by MTT assay; type: cell-based; conditions: 184B5, 24 h
Method in brief: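 184B5 immortalized non-cancer breast epithelial cells; cytotoxicity over 24 h drug exposure, evaluated alongside the HNSCC lines; IC50 in nM taken as mean of three independent triplicate experiments ± standard error.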

[5] = Selectivity index, ratio of IC50 for cytotoxicity in human […] cells; type: toxicity, cell-based; conditions: HN13 cells and 184B5 cells, read-out: Ratio IC50
WSU-HN13 [6] = experiment: Induction of PTEN protein expression in human HN13 cells incubated for 24 hrs by Western blot; type: functional, cell-based
Method in brief: (§3)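 HN13 cells treated 24 h with 1.0 or 10.0 nM compound versus vehicle controls. Lysed in Tris pH 7.5/SDS/β-mercaptoethanol with protease inhibitors at 4 °C, protein quantified by BCA. 30 μg loaded for SDS-PAGE, transferred to PVDF, blocked 1 h in 5% milk, probed for PTEN (and pS6) with GAPDH loading control. HRP chemiluminescent detection.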

WSU-HN13 [7] = experiment: Induction of PTEN protein expression in human HN13 cells assessed as reduction in PI3K/Akt/mTOR signalling by measuring reduction in pS6 protein expression incubated for 24 hrs by Western blot; type: functional, cell-based; method in brief: as §3
[8] = target: T1, Histone deacetylase (Homo sapiens); experiment: Inhibition of HDAC in human HN13 cells assessed as increase in histone H3 acetylation at 1 nM incubated for 24 hrs by Western blot
[9] = target: T1, Histone deacetylase (Homo sapiens); experiment: Ratio of inhibition of HDAC in human HN13 cells assessed as increase in histone H3 acetylation to IC50 for inhibition of HDAC in human HeLa nuclear extracts
[10] = target: T1, Histone deacetylase (Homo sapiens); experiment: Inhibition of HDAC in human HeLa nuclear extracts at 500 uM incubated for 60 mins using fluorometric substrate by fluorometric assay; type: protein assay; method in brief: as §1

Question: Which results are given for `O=CN/N=C/c1ccc(NS(=O)(=O)c2ccc(-c3ccccc3)cc2)cc1O`?
Answer: IC50 (Histone deacetylase): 292 µM; inhibition [1]: Dose-dependent effect; IC50 [2]: 4.94 nM; IC50 [3]: 5.03 nM; IC50 (WSU-HN13 [4]): 9.85 nM; IC50 (184B5): 1840 nM; selectivity ratio [5]: > 186; Activity (WSU-HN13 [6]): Dose-dependent effect; Activity (WSU-HN13 [7]): Dose-dependent effect; inhibition [8]: Active; Ratio [9]: 10

Question: What does the source list for `NC(=O)c1ccc(NS(=O)(=O)c2ccc(-c3ccccc3)cc2)cc1O`?
Answer: inhibition [10]: 20%; inhibition [1]: Dose-dependent effect; IC50 [2]: 4.73 nM; IC50 [3]: 4.99 nM; IC50 (WSU-HN13 [4]): 9.66 nM; IC50 (184B5): 1960 nM; selectivity ratio [5]: > 200; Activity (WSU-HN13 [6]): Dose-dependent effect; Activity (WSU-HN13 [7]): Dose-dependent effect; inhibition [8]: Active; Ratio [9]: 10
